Experimental data as given in ChEMBL document CHEMBL1811909, “Synthesis and antiproliferative activity of novel 2-aryl-4-benzoyl-imidazole derivatives targeting tubulin polymerization” (Bioorg Med Chem, 2011).

Key:
PC-3 [1] = experiment: Antiproliferative activity against human PC3 cells by sulforhodamine B assay; format: functional, cell-based
Procedure, shortened: (§1)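 Prostate cancer cells grown in RPMI 1640 with 10% FBS at 37 °C, 5% CO2. Cells (1000–5000/well, by growth rate) were exposed to a range of concentrations for 96 h, in three to five replicates. Growth was read by SRB: TCA fixation, 0.4% SRB stain, absorbance at 540 nm.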

PC-3 [2] = experiment: Antiproliferative activity against human paclitaxel-resistant PC3 cells by sulforhodamine B assay; format: functional, cell-based; procedure, shortened: as §1
DU-145 [3] = experiment: Antiproliferative activity against human paclitaxel-resistant DU145 cells by sulforhodamine B assay; format: functional, cell-based
Procedure, shortened: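 Prostate cancer cells grown in RPMI 1640 with 10% FBS at 37 °C, 5% CO2. Seeded at 1000–5000 cells/well depending on growth rate and exposed to a concentration series for 96 h, in three to five replicates. Cells fixed with 10% TCA and stained with 0.4% SRB, absorbance read at 540 nm.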

A-375 = experiment: Antiproliferative activity against human A375 cells after 48 hrs by sulforhodamine B assay; format: functional, cell-based; conditions: A-375, 48 h
[4] = Antiproliferative activity against human WM164 cells after 48 hrs by sulforhodamine B assay; format: functional, cell-based; conditions: WM164, 48 h
LNCaP = experiment: Antiproliferative activity against human LNCAP cells after 96 hrs by sulforhodamine B assay; format: functional, cell-based
PC-3 [5] = experiment: Antiproliferative activity against human PC3 cells after 96 hrs by sulforhodamine B assay; format: functional, cell-based; conditions: PC-3, 96 h
DU-145 [6] = experiment: Antiproliferative activity against human DU145 cells after 96 hrs by sulforhodamine B assay; format: functional, cell-based; conditions: DU-145, 96 h
PPC-1 = experiment: Antiproliferative activity against human PPC1 cells after 96 hrs by sulforhodamine B assay; format: functional, cell-based; conditions: PPC-1, 96 h
Bos taurus = organism: Bos taurus; experiment: Inhibition of bovine brain tubulin polymerization after 15 mins by spectrophotometric analysis
Procedure, shortened: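 Bovine brain tubulin (>97% pure, 0.4 mg per assay) mixed with compound at 5, 10 or 20 µM, with 5% DMSO as vehicle control. Buffer: 80 mM PIPES, 2.0 mM MgCl2, 0.5 mM EGTA, 1 mM GTP, pH 6.9. Polymerization followed at 37 °C as absorbance at 340 nm, read every minute for 15 min.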

SMILES | IC50 (PC-3 [1]) | IC50 (PC-3 [2]) | IC50 (DU-145 [3]) | IC50 (A-375) | IC50 [4] | IC50 (LNCaP) | IC50 (PC-3 [5]) | IC50 (DU-145 [6]) | IC50 (PPC-1) | inhibition (Bos taurus)
CC(=O)O[C@H]1C(=O)[C@@]2(C)[C@H]([C@H](OC(=O)c3ccccc3)[C@]3(O)C[C@H](OC(=O)[C@H](O)[C@@H](NC(=O)c4ccccc4)c4ccccc4)C(C)=C1C3(C)C)[C@]1(OC(C)=O)CO[C@@H]1C[C@@H]2O [PACLITAXEL] | 0.00043 µM | 0.188 µM | > 3 µM | – | – | – | – | – | – | –
COc1ccc2[nH]c(C(=O)c3cc(OC)c(OC)c(OC)c3)cc2c1 | – | – | – | 0.03 µM | 0.04 µM | 0.05 µM | 0.04 µM | 0.08 µM | 0.05 µM | Dose-dependent effect
COc1cc(C(=O)c2cc3ccc(Cl)cc3n2C)cc(OC)c1OC | – | – | – | 6.65 µM | 8.08 µM | 1.04 µM | 3.76 µM | > 10 µM | 4.33 µM | Dose-dependent effect
COc1ccc(S(=O)(=O)n2cc(C(=O)c3ccc(F)cc3)nc2-c2ccc(N(C)C)cc2)cc1 | – | – | – | 0.1 µM | 0.1 µM | 0.07 µM | 0.04 µM | 0.13 µM | 0.06 µM | Dose-dependent effect
COc1cc(C(O)(c2nc3ccccc3s2)c2nc3ccccc3s2)cc(OC)c1OC | – | – | – | > 10 µM | > 10 µM | > 10 µM | > 10 µM | > 10 µM | > 10 µM | Dose-dependent effect
COc1cc(C(=O)c2cc3ccc(F)cc3n2C)cc(OC)c1OC | – | – | – | 5.87 µM | 7.5 µM | 1.05 µM | > 10 µM | > 10 µM | 8.3 µM | Dose-dependent effect
COc1cc(C(=O)c2cc3cc(Cl)ccc3[nH]2)cc(OC)c1OC | – | – | – | 1.47 µM | 2.16 µM | > 10 µM | > 10 µM | > 10 µM | > 10 µM | Dose-dependent effect
COc1cc(C(=O)c2cc3ccc(F)cc3[nH]2)cc(OC)c1OC | – | – | – | > 10 µM | > 10 µM | > 10 µM | > 10 µM | > 10 µM | > 10 µM | Dose-dependent effect
COc1ccc2cc(C(=O)c3cc(OC)c(OC)c(OC)c3)n(S(=O)(=O)c3ccccc3)c2c1 | – | – | – | 8.22 µM | > 10 µM | > 10 µM | 2.66 µM | > 10 µM | 1.05 µM | Dose-dependent effect
COc1cc(C(=O)c2c[nH]c(-c3ccc(Cl)cc3)n2)cc(OC)c1O | – | – | – | 0.68 µM | 0.5 µM | 0.55 µM | 0.3 µM | 1 µM | 0.58 µM | Dose-dependent effect
COc1cc(C(=O)c2cc3ccc(F)cc3n2S(=O)(=O)c2ccccc2)cc(OC)c1OC | – | – | – | > 10 µM | > 10 µM | > 10 µM | > 10 µM | > 10 µM | > 10 µM | Dose-dependent effect
COc1cc(C(=O)c2c[nH]c(-c3ccc(C)cc3)n2)cc(OC)c1O | – | – | – | 0.11 µM | 0.12 µM | 0.13 µM | 0.13 µM | 0.17 µM | 0.11 µM | Dose-dependent effect
COc1ccc(-c2nc(C(=O)c3ccc(F)cc3)cn2C)cc1 | – | – | – | > 10 µM | > 10 µM | > 10 µM | > 10 µM | > 10 µM | > 10 µM | Dose-dependent effect
COc1cc(C(=O)c2cc3ccc(C)cc3[nH]2)cc(OC)c1OC | – | – | – | > 10 µM | > 10 µM | > 10 µM | > 10 µM | > 10 µM | > 10 µM | Dose-dependent effect
COc1cc(C(=O)c2nc3ccccc3[nH]2)cc(OC)c1OC | – | – | – | > 10 µM | > 10 µM | > 10 µM | > 10 µM | > 10 µM | > 10 µM | Dose-dependent effect
COc1cc(C(=O)c2nc3ccccc3s2)cc(OC)c1OC | – | – | – | > 10 µM | > 10 µM | > 10 µM | > 10 µM | > 10 µM | > 10 µM | Dose-dependent effect
COc1cc(C(=O)c2c[nH]c(-c3ccc4[nH]c(C(=O)c5cc(OC)c(OC)c(OC)c5)cc4c3)n2)cc(OC)c1OC | – | – | – | 1.8 µM | 1.7 µM | 1.07 µM | 2.63 µM | 5.92 µM | 4.58 µM | Dose-dependent effect
COc1cc(C(=O)c2cc3ccc(Cl)cc3[nH]2)cc(OC)c1OC | – | – | – | > 10 µM | > 10 µM | > 10 µM | > 10 µM | > 10 µM | > 10 µM | Dose-dependent effect
COc1cc(C(=O)c2cc3ccc(Cl)cc3n2Cc2ccccc2)cc(OC)c1OC | – | – | – | > 10 µM | > 10 µM | > 10 µM | > 10 µM | > 10 µM | > 10 µM | Dose-dependent effect
COc1cc(C(=O)c2nc3ccccc3o2)cc(OC)c1OC | – | – | – | > 10 µM | > 10 µM | > 10 µM | > 10 µM | > 10 µM | > 10 µM | Dose-dependent effect
COc1cc(C(=O)c2cc3cc(F)ccc3[nH]2)cc(OC)c1OC | – | – | – | 2.21 µM | 2.26 µM | 8.63 µM | 9.16 µM | 3.42 µM | 1 µM | Dose-dependent effect
COc1cc(C(=O)c2cn(Cc3ccccc3)c(-c3ccc(C)cc3)n2)cc(OC)c1OC | – | – | – | 1.06 µM | 1.17 µM | 0.68 µM | 0.47 µM | 1.5 µM | 0.78 µM | Dose-dependent effect
COc1ccc2cc(C(=O)c3cc(OC)c(OC)c(OC)c3)[nH]c2c1 | – | – | – | > 10 µM | > 10 µM | > 10 µM | > 10 µM | > 10 µM | > 10 µM | Dose-dependent effect
